Reference: ChEMBL document CHEMBL3045240 (J Med Chem, 1987)

Key:
[1] = Toxicity in ip dosed Mus musculus Swiss-Webster (mouse) assessed as mortality measured after 24 hr; format: organism-based; conditions: in vivo
[2] = tested on: Musca domestica; assay: Toxicity against SCR-susceptible Musca domestica (house fly) assessed as immobility compound administered by intrathoracic injection 2 hr after piperonyl butoxide treatment measured 4 hr post compound treatment; format: functional
Procedure, shortened: (§1)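 Houseflies first received 7.5 μg piperonyl butoxide in 0.5 μL acetone topically on the abdomen. After 2 h they were given the test compound by intrathoracic injection in 1 μL of 50% aqueous ethanol. Flies immobilised at 4 h were scored, and KD50 came from log dose–probit plots. Two independent experiments were run, each with 10 flies per dose and 1.5–2-fold dose spacing.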

[3] = target: T1, Ryanodine receptor 1 (Oryctolagus cuniculus, UniProt P11716)
[4] = tested on: Musca domestica; assay: Drug metabolism in SCR-susceptible Musca domestica (house fly) assessed as unidentified metabolite intermediate Rf in exctreta at 160 ug/g after 4 hr by TLC method; format: ADME, organism-based; conditions: in vivo
[5] = tested on: Musca domestica; assay: Drug metabolism in SCR-susceptible Musca domestica (house fly) assessed as unidentified metabolite intermediate Rf in exctreta at 160 ug/g after 1 hr by TLC method; format: ADME, organism-based; conditions: in vivo
Procedure, shortened: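 Excreta were extracted with MeOH, then run on TLC on 0.20-mm silica gel in 15% MeOH/CHCl3. Metabolites were detected by liquid scintillation counting.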

[6] = tested on: Musca domestica; assay: Ratio of compound KD50 to ryanodine KD50 for SCR-susceptible Musca domestica (house fly) assessed as immobility compound administered by intrathoracic injection measured 4 hr post compound treatment; format: ADME, organism-based; conditions: in vivo, other
Procedure, shortened: (§2)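 Houseflies without piperonyl butoxide pretreatment received ryanoid by intrathoracic injection in 50% aqueous ethanol. Knockdown (immobility) was scored 4 h after treatment, and KD50 came from log dose–probit plots. Two independent experiments were run, each with 10 flies per dose and 1.5–2-fold dose spacing.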

[7] = target: T1, Ryanodine receptor 1; assay: Ratio of compound IC50 to ryanodine IC50 for Ca2+-ryanodine receptor in Oryctolagus cuniculus (rabbit) skeletal muscle sarcoplasmic reticulum after 80 min by competitive inhibition assay; format: ADME
Procedure, shortened: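 Rabbit fast skeletal muscle heavy SR (terminal cisternae) receptor, solubilised with 1 M NaCl, 1 mg CHAPS/mg protein and 40 mM Tris/maleate pH 7.1. […] Incubation was 80 min at 37°C, then GF/C filtration. IC50 came from Hill regression.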

[8] = tested on: Musca domestica; assay: Ratio of compound KD50 to ryanodine KD50 for SCR-susceptible Musca domestica (house fly) assessed as immobility compound administered by intrathoracic injection 2 hr after piperonyl butoxide treatment measured 4 hr post compound treatment; format: functional; procedure, shortened: as §1
[9] = tested on: Mus musculus; assay: Ratio of compound LC50 to ryanodine LC50 for ip dosed Mus musculus Swiss-Webster (mouse) assessed as mortality measured after 24 hr; format: ADME, organism-based; conditions: in vivo
[10] = tested on: Musca domestica; assay: Toxicity against SCR-susceptible Musca domestica (house fly) assessed as immobility compound administered by intrathoracic injection measured 4 hr post compound treatment; format: functional; procedure, shortened: as §2

T1 sequence (P11716 whole entry): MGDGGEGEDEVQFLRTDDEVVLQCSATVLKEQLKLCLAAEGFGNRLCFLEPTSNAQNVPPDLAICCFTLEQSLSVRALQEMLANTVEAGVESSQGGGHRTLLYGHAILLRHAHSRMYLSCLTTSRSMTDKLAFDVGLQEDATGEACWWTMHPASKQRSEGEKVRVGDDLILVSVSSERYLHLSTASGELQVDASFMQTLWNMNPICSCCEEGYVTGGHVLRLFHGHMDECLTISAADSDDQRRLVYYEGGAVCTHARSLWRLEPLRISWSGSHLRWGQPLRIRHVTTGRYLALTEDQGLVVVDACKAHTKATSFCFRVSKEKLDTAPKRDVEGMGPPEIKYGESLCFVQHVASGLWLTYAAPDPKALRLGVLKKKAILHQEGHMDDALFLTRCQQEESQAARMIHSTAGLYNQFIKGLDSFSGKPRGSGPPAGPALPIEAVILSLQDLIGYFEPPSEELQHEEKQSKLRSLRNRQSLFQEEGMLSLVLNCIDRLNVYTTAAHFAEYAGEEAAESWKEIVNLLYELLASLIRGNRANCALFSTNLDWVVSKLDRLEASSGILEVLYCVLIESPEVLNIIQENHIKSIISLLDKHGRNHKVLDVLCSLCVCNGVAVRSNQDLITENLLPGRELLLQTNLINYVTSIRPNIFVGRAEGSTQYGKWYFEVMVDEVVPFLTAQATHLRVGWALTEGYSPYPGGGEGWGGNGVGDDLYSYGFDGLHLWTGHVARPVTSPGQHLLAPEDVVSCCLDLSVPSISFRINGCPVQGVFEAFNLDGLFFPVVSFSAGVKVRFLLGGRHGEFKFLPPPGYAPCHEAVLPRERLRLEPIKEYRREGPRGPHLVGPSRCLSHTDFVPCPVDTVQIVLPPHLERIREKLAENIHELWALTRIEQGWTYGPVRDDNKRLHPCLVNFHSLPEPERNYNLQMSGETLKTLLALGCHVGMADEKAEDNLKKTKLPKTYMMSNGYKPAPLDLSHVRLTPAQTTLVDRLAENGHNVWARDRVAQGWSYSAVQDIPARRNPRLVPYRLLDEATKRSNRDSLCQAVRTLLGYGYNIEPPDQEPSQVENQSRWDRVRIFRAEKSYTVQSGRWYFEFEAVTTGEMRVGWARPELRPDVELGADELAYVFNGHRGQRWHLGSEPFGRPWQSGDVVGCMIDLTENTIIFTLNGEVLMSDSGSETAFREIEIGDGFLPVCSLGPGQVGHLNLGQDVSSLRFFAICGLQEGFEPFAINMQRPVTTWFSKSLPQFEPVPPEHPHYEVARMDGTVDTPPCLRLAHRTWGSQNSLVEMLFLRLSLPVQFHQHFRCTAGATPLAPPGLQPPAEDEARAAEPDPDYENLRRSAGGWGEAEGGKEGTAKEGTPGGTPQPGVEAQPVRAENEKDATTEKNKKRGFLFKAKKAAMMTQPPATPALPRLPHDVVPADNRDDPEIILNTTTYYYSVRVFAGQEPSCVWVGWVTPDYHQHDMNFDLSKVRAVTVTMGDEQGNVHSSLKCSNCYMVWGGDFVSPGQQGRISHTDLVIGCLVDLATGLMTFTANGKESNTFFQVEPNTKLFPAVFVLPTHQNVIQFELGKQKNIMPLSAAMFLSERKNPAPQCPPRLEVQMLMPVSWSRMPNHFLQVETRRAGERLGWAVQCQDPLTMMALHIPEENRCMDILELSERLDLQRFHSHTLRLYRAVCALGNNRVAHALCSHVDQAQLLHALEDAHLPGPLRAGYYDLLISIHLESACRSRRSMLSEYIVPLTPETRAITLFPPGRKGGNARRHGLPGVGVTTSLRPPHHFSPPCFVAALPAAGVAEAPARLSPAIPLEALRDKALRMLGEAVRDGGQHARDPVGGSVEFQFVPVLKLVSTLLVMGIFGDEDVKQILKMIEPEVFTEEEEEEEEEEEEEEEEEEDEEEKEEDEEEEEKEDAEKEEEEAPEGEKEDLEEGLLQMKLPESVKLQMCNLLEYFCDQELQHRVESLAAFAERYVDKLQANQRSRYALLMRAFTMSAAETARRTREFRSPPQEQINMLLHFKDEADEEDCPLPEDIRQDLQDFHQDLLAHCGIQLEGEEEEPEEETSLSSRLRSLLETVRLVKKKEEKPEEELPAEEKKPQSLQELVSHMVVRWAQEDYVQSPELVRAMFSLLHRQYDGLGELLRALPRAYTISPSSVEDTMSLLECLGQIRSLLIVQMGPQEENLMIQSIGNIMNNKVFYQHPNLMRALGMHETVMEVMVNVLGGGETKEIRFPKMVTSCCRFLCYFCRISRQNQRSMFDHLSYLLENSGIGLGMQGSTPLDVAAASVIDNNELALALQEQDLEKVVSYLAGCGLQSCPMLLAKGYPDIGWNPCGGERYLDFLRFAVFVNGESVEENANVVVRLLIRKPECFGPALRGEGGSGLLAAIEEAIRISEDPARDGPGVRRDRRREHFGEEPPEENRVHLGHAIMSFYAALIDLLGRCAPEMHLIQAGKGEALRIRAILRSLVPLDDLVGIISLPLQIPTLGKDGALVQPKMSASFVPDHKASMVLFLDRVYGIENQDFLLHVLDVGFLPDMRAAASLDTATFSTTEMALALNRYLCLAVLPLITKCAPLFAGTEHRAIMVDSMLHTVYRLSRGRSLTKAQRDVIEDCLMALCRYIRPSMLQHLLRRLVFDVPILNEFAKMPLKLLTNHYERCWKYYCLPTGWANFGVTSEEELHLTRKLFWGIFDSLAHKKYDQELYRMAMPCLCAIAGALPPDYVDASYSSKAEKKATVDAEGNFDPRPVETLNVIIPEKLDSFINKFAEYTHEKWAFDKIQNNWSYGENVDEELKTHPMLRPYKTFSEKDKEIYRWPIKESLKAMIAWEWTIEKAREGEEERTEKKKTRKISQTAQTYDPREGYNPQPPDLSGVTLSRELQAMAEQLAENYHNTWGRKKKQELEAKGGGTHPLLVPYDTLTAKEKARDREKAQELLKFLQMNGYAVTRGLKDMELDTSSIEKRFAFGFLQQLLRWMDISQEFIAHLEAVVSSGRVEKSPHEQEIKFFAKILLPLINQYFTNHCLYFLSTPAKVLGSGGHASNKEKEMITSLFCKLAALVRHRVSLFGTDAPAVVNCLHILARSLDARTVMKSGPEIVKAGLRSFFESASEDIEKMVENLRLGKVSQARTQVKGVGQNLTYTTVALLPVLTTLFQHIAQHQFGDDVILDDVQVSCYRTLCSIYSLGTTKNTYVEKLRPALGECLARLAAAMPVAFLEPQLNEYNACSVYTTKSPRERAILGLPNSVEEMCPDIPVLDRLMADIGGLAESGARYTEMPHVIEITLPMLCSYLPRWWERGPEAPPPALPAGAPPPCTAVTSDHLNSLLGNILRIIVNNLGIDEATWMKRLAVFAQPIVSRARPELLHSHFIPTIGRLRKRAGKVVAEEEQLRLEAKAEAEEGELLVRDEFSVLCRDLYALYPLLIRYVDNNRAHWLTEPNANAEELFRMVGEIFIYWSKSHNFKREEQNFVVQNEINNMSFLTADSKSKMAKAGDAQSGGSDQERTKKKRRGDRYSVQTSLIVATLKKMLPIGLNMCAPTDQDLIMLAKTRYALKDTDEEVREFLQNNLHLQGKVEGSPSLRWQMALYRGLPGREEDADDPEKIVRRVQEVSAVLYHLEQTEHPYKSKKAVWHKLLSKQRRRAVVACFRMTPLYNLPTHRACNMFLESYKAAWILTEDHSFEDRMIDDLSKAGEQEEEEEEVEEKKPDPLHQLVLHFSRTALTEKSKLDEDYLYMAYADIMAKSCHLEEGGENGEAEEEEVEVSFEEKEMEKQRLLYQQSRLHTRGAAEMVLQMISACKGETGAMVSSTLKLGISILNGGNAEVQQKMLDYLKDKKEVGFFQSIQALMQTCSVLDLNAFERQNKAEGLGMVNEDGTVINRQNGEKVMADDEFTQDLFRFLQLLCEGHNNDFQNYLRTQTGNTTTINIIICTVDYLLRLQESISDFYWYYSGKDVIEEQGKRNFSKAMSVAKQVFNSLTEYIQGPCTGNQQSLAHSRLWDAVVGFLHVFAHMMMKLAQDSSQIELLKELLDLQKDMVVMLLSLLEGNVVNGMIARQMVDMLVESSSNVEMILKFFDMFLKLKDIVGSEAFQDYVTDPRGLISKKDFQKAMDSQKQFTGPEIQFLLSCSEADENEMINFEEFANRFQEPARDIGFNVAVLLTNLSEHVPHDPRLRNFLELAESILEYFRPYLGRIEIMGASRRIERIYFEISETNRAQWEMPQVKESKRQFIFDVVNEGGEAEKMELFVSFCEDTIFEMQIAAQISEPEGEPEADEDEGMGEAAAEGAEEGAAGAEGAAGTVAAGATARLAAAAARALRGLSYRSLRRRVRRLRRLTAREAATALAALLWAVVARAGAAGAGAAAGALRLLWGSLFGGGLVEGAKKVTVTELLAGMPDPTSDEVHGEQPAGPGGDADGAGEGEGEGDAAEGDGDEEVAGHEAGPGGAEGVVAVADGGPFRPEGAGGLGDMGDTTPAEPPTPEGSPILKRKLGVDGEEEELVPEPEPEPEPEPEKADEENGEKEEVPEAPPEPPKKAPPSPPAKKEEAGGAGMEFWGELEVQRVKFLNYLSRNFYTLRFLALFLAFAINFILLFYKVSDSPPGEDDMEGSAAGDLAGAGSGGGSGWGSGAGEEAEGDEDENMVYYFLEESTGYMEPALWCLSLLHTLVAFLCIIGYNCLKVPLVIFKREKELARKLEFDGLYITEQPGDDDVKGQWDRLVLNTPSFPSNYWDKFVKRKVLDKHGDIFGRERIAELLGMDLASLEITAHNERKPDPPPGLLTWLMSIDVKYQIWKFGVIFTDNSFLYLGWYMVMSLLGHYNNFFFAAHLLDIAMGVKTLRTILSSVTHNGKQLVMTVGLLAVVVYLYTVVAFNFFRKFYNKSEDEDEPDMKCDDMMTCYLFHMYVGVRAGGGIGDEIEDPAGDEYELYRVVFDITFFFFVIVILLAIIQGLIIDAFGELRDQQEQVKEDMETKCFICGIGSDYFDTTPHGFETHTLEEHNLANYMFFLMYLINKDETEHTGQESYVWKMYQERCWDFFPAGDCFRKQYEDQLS

`CO[C@@]12C[C@@]3(C)[C@@]4(O)CC[C@H](C)[C@@H](O)[C@]4(O1)[C@]1(O)[C@@]3(O)[C@H](OC(=O)c3cccn3C)[C@](O)(C(C)C)[C@]21C` gave an LD50 at 24 h [1] of 17 mg/kg, a KD50 [2] greater than 20 µg/g and an IC50 [3] of 280 nM.
`CC(C)[C@@]1(O)[C@@H](OC(=O)c2ccc[nH]2)[C@@]2(O)[C@@]3(C)C[C@]4(O)O[C@@]5([C@H](O)[C@](O)(CO)CC[C@]35O)[C@@]2(O)[C@]14C` [9,21-DIHYDROXYRYANODINE] gave a KD50 [2] of 10 µg/g and an IC50 [3] of 4900 nM.
Work on `CC(C)[C@@]1(O)[C@@H](OC(=O)c2ccc[nH]2)[C@@]2(O)[C@@]3(C)C[C@]4(O)O[C@@]5([C@H](O)C6(CC[C@]35O)CO6)[C@@]2(O)[C@]14C` (stereo not given in full) [9,21-EPOXYRYANODINE] yielded an LD50 at 24 h [1] of 1.5 mg/kg, a KD50 [2] of 0.3 µg/g and an IC50 [3] of 140 nM.
In the case of `CC(C)[C@@]1(O)[C@@H](OC(=O)c2cc[nH]c2)[C@@]2(O)[C@]3(C)C[C@@]4(O)O[C@@]5([C@H](O)[C@@H](C)CC[C@]35O)[C@@]2(O)[C@@]41C` [RYANODINE], the Drug metabolism [4] is reported as “Active” and the Drug metabolism [5] is reported as “Active”.
In the case of `CC(C)[C@@]1(O)[C@@H](OC(=O)c2ccc[nH]2)[C@@]2(O)[C@@]3(C)C[C@]4(O)O[C@@]5([C@H](O)[C@@H](C)CC[C@]35O)[C@@]2(O)[C@@]14C` [RYANODINE], the LD50 at 24 h [1] is reported as 0.1 mg/kg.
`C=C1CC[C@]2(O)[C@]3(C)C[C@]4(O)O[C@@]2([C@@H]1O)[C@]1(O)[C@@]3(O)[C@H](OC(=O)c2ccc[nH]2)[C@](O)(C(C)C)[C@@]14C` [DEHYDRORYANODINE] gave an LD50 at 24 h [1] of 0.1 mg/kg, a KD50 [2] of 0.03 µg/g and an IC50 [3] of 13 nM.
`CC1=CC[C@]2(O)[C@]3(C)C[C@]4(O)O[C@@]2(C1=O)[C@]1(O)[C@@]3(O)[C@H](OC(=O)c2ccc[nH]2)[C@](O)(C(C)C)[C@@]14C` showed an LD50 at 24 h [1] greater than 5 mg/kg and an IC50 [3] of 7300 nM.
`C=C1CC[C@]2(O)[C@]3(C)C[C@]4(O)O[C@@]2([C@@H]1O)[C@]1(O)[C@@]3(O)[C@H](O)[C@](O)(C(C)C)[C@@]14C` [DIDEHYDRORYANODOL] showed an LD50 at 24 h [1] greater than 20 mg/kg, a KD50 [2] of 0.36 µg/g and an IC50 [3] of 10000 nM.
Compound `CC(C)[C@@]1(O)[C@@H](OC(=O)c2ccc[nH]2)[C@@]2(O)[C@@]3(C)C[C@]4(O)O[C@@]5(C(=O)[C@@H](C)CC[C@]35O)[C@@]2(O)[C@]14C` [10-KETORYANODINE] has an LD50 at 24 h [1] of 0.55 mg/kg, a KD50 [2] greater than 20 µg/g and an IC50 [3] of 100 nM.
With `CO[C@@]12C[C@@]3(C)[C@@]4(O)CC[C@H](C)[C@@H](O)[C@]4(O1)[C@]1(O)[C@@]3(OC)[C@H](OC(=O)c3cccn3C)[C@](O)(C(C)C)[C@]21C` the LD50 at 24 h [1] was greater than 20 mg/kg, the KD50 [2] was greater than 20 µg/g and the IC50 [3] was 4500 nM.
In the case of `CC(C)[C@@]1(O)[C@@H](OC(=O)c2[nH]c(Br)c(Br)c2Br)[C@@]2(O)[C@@]3(C)C[C@]4(O)O[C@@]5([C@H](O)[C@@H](C)CC[C@]35O)[C@@]2(O)[C@]14C` [24,25,26-TRIBROMORYANODINE], the LD50 at 24 h [1] is reported as greater than 20 mg/kg and the IC50 [3] is reported as greater than 10000 nM.
With `CC(CO)[C@@]1(O)[C@@H](OC(=O)c2ccc[nH]2)[C@@]2(O)[C@@]3(C)C[C@]4(O)O[C@@]5([C@H](O)[C@@H](C)CC[C@]35O)[C@@]2(O)[C@]14C` (stereo not given in full) [18-HYDROXYRYANODINE] the LD50 at 24 h [1] was 0.9 mg/kg and the IC50 [3] was 88 nM.
`CC1=C(C(C)C)[C@@H](OC(=O)c2ccc[nH]2)[C@@]2(O)[C@@]3(C)CC(=O)O[C@@]4([C@H](O)[C@@H](C)CC[C@]34O)[C@@]12O` [ANHYDRORYANODINE] showed an LD50 at 24 h [1] greater than 20 mg/kg and an IC50 [3] greater than 10000 nM.
For `CC(C)[C@@]1(O)[C@@H](O)[C@@]2(O)[C@@]3(C)C[C@]4(O)O[C@@]5([C@H](O)[C@@H](C)CC[C@]35O)[C@@]2(O)[C@]14C` [RYANODOL], the Ratio [6] was 0.8, the “Ratio IC50” value [7] was 3500 and the LD50 at 24 h [1] was greater than 20 mg/kg. It also gave a Ratio [8] of 3.6, a Ratio [9] greater than 200 and a KD50 [2] of 0.34 µg/g. For the same compound, the KD50 [10] was 1.1 µg/g and the IC50 [3] was 35000 nM.
`CO[C@@]12C[C@@]3(C)[C@@]4(OC)CC[C@H](C)[C@@H](O)[C@]4(O1)[C@]1(O)[C@@]3(O)[C@H](OC(=O)c3cccn3C)[C@](O)(C(C)C)[C@]21C` showed a KD50 [2] of 12 µg/g and an IC50 [3] of 1300 nM.
Work on `CC(=O)O[C@@H]1[C@@H](C)CC[C@]2(O)[C@]3(C)C[C@]4(O)O[C@]12[C@]1(O)[C@@]3(O)[C@H](OC(=O)c2ccc[nH]2)[C@](O)(C(C)C)[C@@]14C` [10-ACETYLRYANODINE] yielded a KD50 [2] of 0.5 µg/g and an IC50 [3] of 140 nM.
Work on `CO[C@@H]1[C@@H](C)CC[C@]2(O)[C@]3(C)C[C@]4(OC)O[C@]12[C@]1(O)[C@@]3(OC)[C@H](OC(=O)c2cccn2C)[C@](O)(C(C)C)[C@]41C` yielded an LD50 at 24 h [1] greater than 20 mg/kg, a KD50 [2] greater than 20 µg/g and an IC50 [3] greater than 10000 nM.
For `CC(C)[C@@]1(O)[C@@H](OC(=O)c2cccn2Cc2ccccc2)[C@@]2(O)[C@@]3(C)C[C@]4(O)O[C@@]5([C@H](O)[C@@H](C)CC[C@]35O)[C@@]2(O)[C@]14C` [N-BENZYLRYANODINE], the LD50 at 24 h [1] was 6.3 mg/kg and the IC50 [3] was 310 nM.
For `CC(C)[C@@]1(O)[C@@H](OC(=O)c2ccc[nH]2)[C@@]2(O)[C@@]3(C)C[C@]4(O)O[C@@]5([C@H](O)[C@H](C)CC[C@]35O)[C@@]2(O)[C@]14C` [EPIRYANODINE], the LD50 at 24 h [1] was 0.47 mg/kg.
`CCCCn1cccc1C(=O)O[C@H]1[C@@]2(O)[C@@]3(C)C[C@]4(O)O[C@@]5([C@H](O)[C@@H](C)CC[C@]35O)[C@@]2(O)[C@]4(C)[C@@]1(O)C(C)C` [N-BUTYLRYANODINE] gave an IC50 [3] of 860 nM.
